Assay results reported in PubChem BioAssay.
Unmarked numbers belong to inactive results. Inconclusive results are not listed. Calls of active or inactive are those of the source.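 How the source made its calls, unless noted: active means viability increase at or above a cutoff of the median across tested compounds plus 3 SD (cut at about 8.5% in these data, passing the limit was not always enough); inconclusive means some gains above the cutoff, reason not given; inactive means the rest.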

Key:
[1] = OD615 S. cerevisiae growth inhibition, permissive medium, pilot counter-assay, permissive growth control for S. cerevisiae lifespan shortening project (AID 705;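 active means growth inhibition above 25% in both replicates, a cutoff set 3 SD above the mean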); settings: OD615, 24 h, at 10 µM, hits give high values
Outline: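 assay system = Saccharomyces cerevisiae strain carrying genetically modified DeaD replicative-lifespan system | medium = SC raffinose/galactose permissive medium | dosing = 10 µM single dose, 0.25% DMSO | schedule = 24 h compound exposure at 30 °C after 4 h pre-growth | measured by = OD at 615 nm | read-out basis = growth inhibition from lowered OD615 after 24 h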

[2] = Restrictive medium S. cerevisiae growth inhibition, OD615, pilot screen of yeast lifespan reduction project, restrictive growth control (AID 706;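 active means growth inhibition above a set limit, 3 SD over mean compound inhibition, in both replicates, cut at about 43% in these data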;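 further: modified DeaD lifespan yeast strain shifted to restrictive glucose medium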); settings: OD615, 48 h, at 10 µM, hits give high values
Outline: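 Buffer or medium: CSMM-D glucose medium. Material: genetically modified Saccharomyces cerevisiae, DeaD replicative lifespan assay strain. Times: 48 h compound exposure at 30 °C. Measured by: optical density at 615 nm.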

[3] = viability gain of MRP-1-high H69AR cells under doxorubicin, pilot screen, MRP-1 activator project, CellTiter-Glo, duplicate (AID 807); settings: H69AR viability with doxorubicin, CellTiter-Glo luminescence; at 10 µM; hits give high values;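 further: compound pretreatment 18-22 h then 72 h combined with doxorubicin; 0% = doxorubicin alone and 100% = vehicle without doxorubicin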
[4] = growth suppression of beta-catenin knockout HCT116, pilot screen, human colon tumor cells (AID 823;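 active means cell viability at or below a set limit in both duplicate runs, the limit being the all-compound median minus 4 SD, cut at about 23% in these data, passing the limit was not always enough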;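 further: 0% = wells killed by 20 µM Hyamine and 100% = untreated DMSO cell wells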); settings: CellTiter-Glo, 60 h, at 10 µM, hits give low values
[5] = growth suppression of PTEN-deleted HCT116, pilot screen, cell-based, HCT116 clonal line, CellTiter-Glo (AID 824;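 active means viability at or below 27.92% in each of two runs, the all-compound median minus 4 SD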;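 further: 0% = 20 µM Hyamine control and 100% = vehicle cell control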); settings: 60 h, at 10 µM, hits give low values
[6] = inhibitors of the yeast RAM network, pilot screen, dse1pr::URA3 reporter, 5-FOA selection (AID 869;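 active means inhibition over a set limit, the all-compound mean plus 3 SD, in both replicate runs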;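 further: 0% = DMSO wells with no growth and 100% = 10 µM 1-NA-PP1 with full growth; RAM network block rescues cells from 5-FOA so hits raise OD615 growth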); settings: S. cerevisiae dse1pr::URA3 5-FOA growth, OD615, 2 d; at 10 µM; hits give high values; strain carries analog-sensitive mutant Cbk1 kinase
[7] = RAM signaling pathway blockade in yeast – S. cerevisiae, Pdr1DBD-CYC8 efflux-inhibited sensitized strain, primary screen (AID 1298;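 active means RAM network inhibition above 8.4% in each of two replicates, 3 SD over the compound average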;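 further: 0% = DMSO untreated cells without growth and 100% = 10 µM 1-NA-PP1 full growth; higher means more yeast growth rescued from 5-FOA killing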); settings: S. cerevisiae cbk1-as DSE1-URA3 strain, 5-FOA growth OD615, 2 d; at 50 µM; hits give high values

| SMILES | growth inhibition [1] [%] | growth inhibition [2] [%] | viability increase [3] [%] | viability [4] | viability [5] | inhibition [6] [%] | RAM network inhibition [7] [%] |
| --- | --- | --- | --- | --- | --- | --- | --- |
| CCOc1ccc(OCC)c(S(=O)(=O)NCCCN2CCOCC2)c1 | -13.8 | -12.2 | -0.25 | 99.8% | 99% | 0.535 | 0.2 |
| O=C(Nc1cccc(F)c1)c1ccc(S(=O)(=O)N2CCCC2)cc1 | -3.88 | 0 | 1.26 | 101% | 97% | 1.78 | -0.43 |
| CCOc1ccccc1Nc1nnc(C)c(=O)[nH]1 | -5.5 | 5.76 | -0.35 | 105% | 99.3% | 0.56 | 3.65 |
| CCN1CCc2c(sc(NC(=O)c3ccc(S(=O)(=O)N4CCOCC4)cc3)c2C(N)=O)C1 | -2.02 | -1.51 | -2.7 | 86.8% | 87.2% | 1.45 | 0.16 |
| CCOc1ccc(NC(=O)CSc2nnc(Cc3cccn3C)n2-c2ccc(F)cc2)cc1 | 11.1 | 19.2 | -4.64 | 95.7% | 91% | 1.56 | 6.97 |
| Cc1ccc(N2C(=O)CC(N3CCN(C4CCc5ccccc5C4)CC3)C2=O)cc1 (stereo unspecified) | -2.06 | 1.44 | -2.69 | 102% | 98.2% | 0.215 | 6.5 |
| CN(CC(=O)NC1CCCCCCC1)S(=O)(=O)c1cccc2cccnc12 | 0.055 | 0.405 | -1.32 | 93.2% | 87.1% | 1.26 | 2.33 |
| NC(=O)CSc1nc2ccccc2n1-c1ccccc1 | -9.13 | 1.74 | -0.83 | 99% | 97.5% | 0.02 | 0.62 |
| CCOC(=O)NC(Nc1cc(C)ccn1)(C(F)(F)F)C(F)(F)F | 0.885 | -3.62 | -1.93 | 104% | 100% | 0.28 | -1.18 |
| CN(CC(CC(=O)Nc1nncs1)c1ccccc1)S(=O)(=O)c1ccccc1 (stereo unspecified) | -13.9 | -11.4 | -1.16 | 96.2% | 81.2% | 1.82 | 3.38 |
| O=C(C1CC1)N1CCc2cc(Br)cc(S(=O)(=O)NCc3ccc4c(c3)OCO4)c21 | -4.48 | -5.21 | -1.52 | 87.1% | 86.1% | 1.23 | 5.72 |
| N#Cc1c(SCC(N)=O)nc2c(c1-c1ccc(O)cc1)CCCC2 | -15.2 | -15.6 | -1.33 | 94.5% | 93.6% | 3.51 | 4.51 |
| Cc1cc(O)c(C=Nc2cccc(Cl)c2)c(=O)o1 | 4.66 | 4.37 | -3.17 | 102% | 94.1% | 3.11 | -0.93 |
| O=C(NCC1CCCO1)c1ccc2c(c1)OCO2 (stereo unspecified) | -3.01 | 6 | 0.18 | 98.4% | 94.3% | 0.385 | 3.13 |
| O=S(=O)(c1ccc(N2CC=C(c3ccccc3)CC2)nc1)N1CCCC1 | -6.39 | -12.5 | -7 | 4.45% (active) | 3.3% (active) | 2.18 | 2.69 |
| Cc1c(C(=O)N2CCCC2)oc2c1-c1[nH]ncc1CC2 | -15.2 | -14.4 | -1.8 | 105% | 94.2% | 0.715 | 2.08 |
| O=C(CN1CCOc2ccccc21)NC1CCN(Cc2ccccc2)CC1 | -5.57 | -4.21 | -3.28 | 77% | 85.5% | 3.18 | 5.65 |
| CCCCCSc1nc2c(c(=O)[nH]c(=O)n2C)n1CC | -13.1 | 1.94 | -3.9 | 88% | 88% | 1.18 | -1.69 |
| Cc1ccc2c(c1)C1(C(=O)N2C)N2CC3(C)CN1CC(C)(C2)C3=O (stereo unspecified) | 6.63 | 0.76 | -2.2 | 99.1% | 99% | 1.27 | 0.11 |
| CCC1CCCCN1Cc1nc2c(c(=O)n(C)c(=O)n2C)n1Cc1cccc2ccccc12 (stereo unspecified) | -13.7 | -7.96 | -1.54 | 92.5% | 83.1% | 0.67 | 8.51 |
| CCOC(=O)NCCc1ccc(OC)cc1 | -4.17 | 5.72 | 1.36 | 99.9% | 95.8% | 1.83 | 0.56 |
| COC(=O)CCC(=O)Nc1ccc(NC(=O)CCC(=O)OC)cc1 | -0.195 | 0.195 | -1.73 | 103% | 96.9% | 1.73 | 0.97 |
| COC(=O)C1(C)Nc2ccccc2C(=O)N1c1ccccc1OC (stereo unspecified) | -17 | -23.6 | -0.77 | 103% | 88.5% | 1.97 | 5.8 |
| O=C(NCCN1CCN(C(=O)Nc2ccccc2)CC1)Nc1ccccc1 | -18.1 | -32.9 | -0.62 | 107% | 94.8% | 1.63 | 3 |

| SMILES | growth inhibition [1] [%] | growth inhibition [2] [%] | viability increase [3] [%] | viability [4] | viability [5] | inhibition [6] [%] | RAM network inhibition [7] [%] |
| --- | --- | --- | --- | --- | --- | --- | --- |
| Fc1cccc(CSc2nc3ccncc3[nH]2)c1 | -13.4 | -9.72 | -0.81 | 94.9% | 79.7% | 1.6 | 7.53 |
| O=C(/C=C\Nc1ccccn1)c1ccc(Cl)cc1 | -7.61 | -36.4 | 0.28 | 83.5% | 81.7% | 2.68 | 8.82 |
| C=C(C)Cn1c(SCC(=O)O)nc2c1c(=O)[nH]c(=O)n2C | -15.9 | -14 | 1.02 | 96.7% | 98.8% | 0.63 | 3.24 |
| CCOC(=O)C1CCCCN1C(=O)CCc1c(C)nc2cc(-c3ccccc3)nn2c1C (stereo unspecified) | 4.13 | -4.46 | 1.11 | 52.9% | 78% | 1.38 | -2.1 |
| CCOc1ccc(N(CC(=O)NCC(C)C)S(C)(=O)=O)cc1 | 6.66 | -4.28 | -0.04 | 98% | 102% | 0.96 | 1.12 |
| COc1cc(C(=O)Nc2nnc(C)s2)cc(OC)c1OC | -12.2 | -5.23 | -2 | 95.2% | 82.3% | 2.54 | 2.16 |
| COc1ccc(OC)c2c(C)cc(NCCN3CCOCC3)nc12 | -14.7 | -2.92 | -4.52 | 81.5% | 84.9% | 1.78 | 2.55 |
| O=C(NCc1ccc(Cl)c(Cl)c1)c1cccnc1 | -7.96 | 4.69 | -1.74 | 99% | 90.9% | 0.58 | 3.32 |
| CC(=O)N1CCc2cc(C(=O)CN3CCN(C(=O)c4ccco4)CC3)ccc21 | 4.58 | 3.74 | -2.02 | 105% | 93.3% | 3.93 | 2.07 |
| Cc1cc(N2CCN(C(c3ccccc3)c3ccc(Cl)cc3)CC2)n2ncnc2n1 (stereo unspecified) | -1.52 | 7.98 | -4.33 | 66.1% | 63.2% | 0.13 | 3.39 |
| Cc1nnc(SCC(=O)NC(C)c2ccccc2)[nH]c1=O (stereo unspecified) | -10.9 | -9.25 | -1.16 | 101% | 99.3% | 4.54 | 5.85 |
| CCOC(=O)N1CCN(C(c2ccc(C)cc2)c2sc3nc(C)nn3c2O)CC1 (stereo unspecified) | 2.26 | 4.33 | -0.59 | 108% | 102% | 0.185 | 0.28 |
| COc1ccc(CCNC(=O)CN(c2ccccc2OC)S(C)(=O)=O)cc1OC | -2.94 | 9.29 | -1.9 | 106% | 96.8% | 1.04 | 1.38 |
| Cc1ccc(SCC(=O)NCC(C)C)cc1 | -0.86 | 6.93 | 0.66 | 97.1% | 102% | 0.42 | 0.68 |
| CCC(C)NC(=O)c1ccccc1NC(=O)CN1C(=O)c2ccccc2S1(=O)=O (stereo unspecified) | -17.3 | -18.6 | 0.23 | 105% | 95.2% | 1.33 | 5.02 |
| CCC(C)Sc1nc2c(c(=O)[nH]c(=O)n2C)n1Cc1ccccc1Cl (stereo unspecified) | -0.795 | 8.91 | -1.95 | 81.6% | 82.2% | 0.75 | 4.89 |
| COC(=O)CC1Oc2ccccc2N(Cc2ccccc2)C1=O (stereo unspecified) | -21.8 | -15.5 | -0.13 | 92.2% | 92.5% | 1.56 | 3.83 |
| CCN1CCN(CC(=O)Nc2ccc3c(c2)OCO3)C(=O)C1=O | -18.6 | -4.2 | -0.45 | 101% | 100% | 0.7 | 6.72 |
| CCOCCCNC(=O)Cc1cc(=O)[nH]c(=O)[nH]1 | -20.6 | -19.6 | -0.42 | 99.2% | 94.1% | 1.44 | 4.84 |
| COc1cc(NC(=O)CN2CC(c3ccccc3)CC2=O)cc(OC)c1 (stereo unspecified) | -20.8 | -10.4 | 0.18 | 100% | 99.4% | 1.27 | 1.83 |
| CCCN1CCN(C(=O)CCCn2c(C)c3cnn(-c4ccccc4)c(=O)c3c2C)CC1 | -10.1 | -6.09 | -2.94 | 102% | 105% | -0.215 | 3.77 |
| COCCNC(=O)C1CCN(S(=O)(=O)c2ccccc2)CC1 | -2.1 | -7.54 | -1.38 | 101% | 93.7% | -0.045 | 2.93 |
| CCS(=O)(=O)NCc1csc(-c2ccccc2)n1 | -0.375 | -0.625 | -2 | 89.9% | 87.5% | 0.635 | 5.48 |
| CN(c1ccccc1)S(=O)(=O)c1cccc(C(=O)N2CCN(c3ccccn3)CC2)c1 | 2.2 | 4.43 | -0.97 | 81% | 86.1% | -0.145 | -1.92 |
